Reference: article PMC9826232 (Chemmedchem, 2022)

Experiments:
HCT15 (G13D) = test: CellTiter-Glo cell viability assay, HCT15; assay type: cell-based; conditions: Homo sapiens, HCT-15, 72 h, read-out: Cellular activity IC50, HCT15 (G13D)
In short: (§1)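 Cells seeded, then held 24 h at 37 °C/5 % CO2 before test compound in DMSO was added at various concentrations. Plates were incubated a further 72 h at 37 °C, 5 % CO2, humidified. Controls were DMSO vehicle and 10 μM staurosporine. CellTiter-Glo reagent was added at equal volume to the medium, then 2 min shaking and 10 min at room temperature before luminescence (ATP) reading. IC50 from dose-response fit; plates accepted only if Z' ≥0.5, from 16 control values each.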

K‐Ras(G12D) = K‐Ras(G12D) (Homo sapiens, UniProt P01116, G12D); test: Nucleotide exchange assay; assay type: biochemical
In short: (§2)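 SOS1 (final 30.2 nM for G12D, 4.6 nM for wild type) and GTP (1 μM final) follow. Incubated overnight at room temperature, then GDP detection reagent for 1 h. Luminescence read; IC50 from sigmoidal curves.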

K‐Ras wild type protein = K‐Ras wild type protein (Homo sapiens, UniProt P01116); test: Nucleotide exchange assay; assay type: biochemical
In short: as §2

K‐Ras4B = K‐Ras4B (Homo sapiens, UniProt P01116); test: NMR titration experiments; assay type: binding
In short: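 GDP-bound K-Ras4B was titrated with test compound and followed by NMR chemical shift perturbation; KD derived from the titration.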

SNU‐1 (G12D) = test: CellTiter-Glo cell viability assay, SNU-1; assay type: cell-based; conditions: Homo sapiens, SNU1, 72 h, read-out: Cellular activity IC50, SNU‐1 (G12D)
In short: as §1

NCI‐H441 (G12 V) = test: CellTiter-Glo cell viability assay, NCI-H441; assay type: cell-based; conditions: Homo sapiens, NCI-H441, 72 h, read-out: Cellular activity IC50, NCI‐H441 (G12 V)
In short: as §1

A549 (G12S) = test: CellTiter-Glo cell viability assay, A549; assay type: cell-based; conditions: Homo sapiens, A549, 72 h, read-out: Cellular activity IC50, A549 (G12S)
In short: as §1

(GTP)K‐Ras4B = (GTP)K‐Ras4B (Homo sapiens, UniProt P01116); test: MST; assay type: binding
H358 (G12 C) = test: CellTiter-Glo cell viability assay, H358; assay type: cell-based; conditions: Homo sapiens, NCI-H358, 72 h, read-out: Cellular activity IC50, H358 (G12 C)
In short: as §1

(GDP)K‐Ras4B = (GDP)K‐Ras4B (Homo sapiens, UniProt P01116); test: MST; assay type: binding
[1] = Control assay for nucleotide exchange assay; conditions: 3 mM compound; percent of control
tErk in A375 cells = test: HTRF assay, tErk in A375; assay type: cell-based; conditions: Homo sapiens, A-375, read-out: tErk IC50
tAkt in SNU‐1 cells = test: HTRF assay, tAkt in SNU-1; assay type: cell-based; conditions: Homo sapiens, SNU1, read-out: tAkt IC50
In short: (§3)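 Test compound was given as a 3-fold 8-point series, top 330 μM final, 1 % DMSO, for 1 h. EGF at 3 nM final was then added for 15 min. Cells were lysed 30 min at room temperature. TR-FRET antibody detection followed after 20 h at room temperature; read-out gave IC50.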

pErk in SNU‐1 cells = test: HTRF assay of downstream phosphorylation, pErk in SNU-1; assay type: cell-based; conditions: Homo sapiens, SNU1, read-out: pErk IC50
In short: as §3

[2] = Stability in cell culture medium; assay type: in vitro ADME; conditions: for stability in cell culture medium: 24 h
pAkt in SNU‐1 cells = test: HTRF assay of downstream phosphorylation, pAkt in SNU-1; assay type: cell-based; conditions: Homo sapiens, SNU1, read-out: pAkt IC50
In short: as §3

tErk in SNU‐1 cells = test: HTRF assay, tErk in SNU-1; assay type: cell-based; conditions: Homo sapiens, SNU1, read-out: tErk IC50
In short: as §3

tAkt in A375 cells = test: HTRF assay, tAkt in A375; assay type: cell-based; conditions: Homo sapiens, A-375, read-out: tAkt IC50
pAkt in A375 cells = test: HTRF assay of downstream phosphorylation, pAkt in A375; assay type: cell-based; conditions: Homo sapiens, A-375, read-out: pAkt IC50
pErk in A375 cells = test: HTRF assay of downstream phosphorylation, pErk in A375; assay type: cell-based; conditions: Homo sapiens, A-375, read-out: pErk IC50
[3] = system: Ras mutant tumor cell lines; test: Tumor cell assays, all tested cell lines; assay type: cell-based; conditions: read-out: IC50 values for all tested cell lines
In short: as §1

[4] = Stability in human plasma solution; assay type: in vitro ADME; conditions: over 24 h

Sequence of K‐Ras(G12D) (P01116 1-188 isoform P01116-2 G12D): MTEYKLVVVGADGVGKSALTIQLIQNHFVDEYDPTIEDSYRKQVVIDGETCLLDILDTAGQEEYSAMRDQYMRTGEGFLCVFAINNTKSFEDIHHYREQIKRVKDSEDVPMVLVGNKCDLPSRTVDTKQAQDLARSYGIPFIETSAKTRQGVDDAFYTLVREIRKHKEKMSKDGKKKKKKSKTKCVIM
Sequence of K‐Ras4B (P01116 1-188 isoform P01116-2): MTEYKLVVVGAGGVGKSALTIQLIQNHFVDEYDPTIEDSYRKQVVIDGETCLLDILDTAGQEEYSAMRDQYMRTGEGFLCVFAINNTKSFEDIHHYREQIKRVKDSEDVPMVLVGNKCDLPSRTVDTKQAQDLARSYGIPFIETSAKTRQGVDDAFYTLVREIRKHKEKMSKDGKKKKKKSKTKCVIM
Sequence of K‐Ras wild type protein (P01116 1-188 isoform P01116-2): as above
Sequence of (GDP)K‐Ras4B (P01116 1-188 isoform P01116-2): as above
Sequence of (GTP)K‐Ras4B (P01116 1-188 isoform P01116-2): as above

Row | SMILES | IC50 (HCT15 (G13D)) | IC50 (K‐Ras(G12D)) | IC50 (K‐Ras wild type protein) | IC50 (SNU‐1 (G12D)) | IC50 (NCI‐H441 (G12 V)) | IC50 (A549 (G12S)) | IC50 (H358 (G12 C)) | WT %CRTL (3 mM) [1] | also measured
1 | O=C(c1nc2cccc(O)c2[nH]1)c1cc2cccc(O)c2o1 [compound 12, (7‐Hydroxy‐1H‐benzimidazol‐2‐yl)‐(7‐hydroxybenzofuran‐2‐yl)methanon] | 37.7 ± 0.4 µM | 340 ± 72 µM | 1100 ± 381 µM | 34.5 ± 2.1 µM | 47.4 ± 3 µM | 45.3 ± 1.5 µM | 37.7 ± 1.3 µM | 75% | Kd (K‐Ras4B): 500 ± 100 µM; fold stronger binding to K‐Ras4B than DHBP (K‐Ras4B; NMR titration KD ratio versus DHBP): 18 fold; Kd ((GTP)K‐Ras4B): 34 µM; Kd ((GDP)K‐Ras4B): 59 µM
2 | Oc1ccc(C(=NNc2ccc(F)cc2)c2ccc(O)cc2)cc1 [7 c, 4,4′‐((2‐(4‐Fluorophenyl)hydrazinylidene)‐methylene)diphenol] | 17.6 ± 13.4 µM | 413 ± 28 µM | 1040 ± 427 µM | 23.7 ± 14.4 µM | 24.7 ± 8.3 µM | 28.7 ± 4.7 µM | 33.7 ± 0.6 µM | 83% | IC50 (tErk in A375 cells): 491 µM; IC50 (tAkt in SNU‐1 cells): > 1000 µM; IC50 (pErk in SNU‐1 cells): 455 µM; cell culture medium stability [2]: 2.2%; IC50 (pAkt in SNU‐1 cells): 95.3 µM; IC50 (tErk in SNU‐1 cells): > 550 µM; IC50 (tAkt in A375 cells): > 1000 µM; IC50 (pAkt in A375 cells): > 1000 µM; IC50 (pErk in A375 cells): 415 µM; IC50 [3]: 20 to 30 µM
3 | O=S(=O)(NN=C(c1ccc(O)cc1)c1ccc(O)cc1)c1ccc(Cl)cc1 [8 c, N′‐(bis(4‐hydroxyphenyl)methylene)‐4‐chlorobenzenesulfonohydrazide] | 85 ± 9.2 µM | 583 ± 146 µM | 1050 ± 405 µM | 81 ± 26.3 µM | 102 ± 16 µM | 71.3 ± 6.5 µM | 69.8 ± 2.4 µM | 91% | IC50 (tErk in A375 cells): 255 µM; IC50 (tAkt in SNU‐1 cells): 586 µM; IC50 (pErk in SNU‐1 cells): 240 µM; IC50 (pAkt in SNU‐1 cells): 96.6 µM; IC50 (tErk in SNU‐1 cells): > 875 µM; IC50 (tAkt in A375 cells): > 1000 µM; IC50 (pAkt in A375 cells): > 1000 µM; IC50 (pErk in A375 cells): 203 µM
4 | Oc1ccc(C(=NOCc2ccccc2)c2ccc(O)cc2)cc1 [compound 11, Bis(4‐hydroxyphenyl)methanone‐O‐benzyl oxime] | 43.9 ± 1.8 µM | 431 ± 22 µM | 1330 ± 343 µM | 41.7 ± 4.2 µM | 62.2 ± 4.8 µM | 54.3 ± 3.6 µM | 58.6 ± 0.5 µM | 98% | IC50 (tErk in A375 cells): 77.2 µM; IC50 (tAkt in SNU‐1 cells): 475 µM; IC50 (pErk in SNU‐1 cells): 218 µM; stability in cell culture medium [2]: completely stable; IC50 (pAkt in SNU‐1 cells): 47.7 µM; IC50 (tErk in SNU‐1 cells): > 1000 µM; Kd ((GTP)K‐Ras4B): 602 µM; IC50 (tAkt in A375 cells): 749 µM; Kd ((GDP)K‐Ras4B): 89 µM; IC50 (pAkt in A375 cells): > 1000 µM; IC50 (pErk in A375 cells): 48.8 µM; stability in human plasma solution [4]: 92%
5 | O=S(=O)(NN=C(c1ccc(O)cc1)c1ccc(O)cc1)c1ccc(Br)cc1 [8 d, N′‐(bis(4‐hydroxyphenyl)methylene)‐4‐bromobenzenesulfonohydrazide] | 96.6 ± 14.5 µM | 850 ± 120 µM | 2220 ± 519 µM | 88.7 ± 23.9 µM | 105 ± 8 µM | 91.8 ± 7.4 µM | 82.8 ± 8.4 µM | 93% | –
6 | Oc1ccc(C(=NNc2ccc(C(F)(F)F)cc2)c2ccc(O)cc2)cc1 [7 e, 4,4′‐((2‐(4‐(Trifluoromethyl)phenyl)‐hydrazinylidene)methylene)diphenol] | 12.5 ± 1.4 µM | 628 ± 170 µM | 1070 ± 312 µM | 16.7 ± 1.9 µM | 13.4 ± 2.7 µM | 11.9 ± 0.7 µM | 15.1 ± 1.2 µM | 90% | IC50 (tErk in A375 cells): > 1000 µM; IC50 (tAkt in SNU‐1 cells): > 1000 µM; IC50 (pErk in SNU‐1 cells): 520 µM; stability in cell culture medium [2]: completely stable; IC50 (pAkt in SNU‐1 cells): 431 µM; IC50 (tErk in SNU‐1 cells): > 1000 µM; IC50 (tAkt in A375 cells): > 1000 µM; IC50 (pAkt in A375 cells): > 1000 µM; IC50 (pErk in A375 cells): > 1000 µM
7 | O=C(c1ccc(O)cc1)c1ccc(O)cc1 [compound 9, 4,4’‐Dihydroxybenzophenone, reference compound] | – | 1210 ± 116 µM | 1330 ± 104 µM | 187 ± 19 µM | > 300 µM | > 300 µM | – | – | Kd (K‐Ras4B): 9100 ± 3900 µM
8 | O=[N+]([O-])c1ccc(S(=O)(=O)NN=C(c2ccc(O)cc2)c2ccc(O)cc2)cc1 [8 e, N′‐(bis(4‐hydroxyphenyl)methylene)‐4‐nitrobenzenesulfonohydrazide] | 51.1 ± 1.2 µM | 255 µM | 298 ± 196 µM | 46.8 ± 1.7 µM | 58.4 ± 6.9 µM | 49.8 ± 2.1 µM | 49.2 ± 0.9 µM | – | –
9 | Oc1ccc(C(=NNc2ccccn2)c2ccc(O)cc2)cc1 [7 f, 4,4′‐((2‐(Pyridin‐2‐yl)hydrazinylidene)‐methylene)diphenol] | – | 1910 ± 98 µM | 2610 ± 225 µM | 71.1 ± 11.3 µM | 65.8 ± 37.3 µM | 67 ± 1.8 µM | – | 98% | –
10 | Oc1ccc(C(=NNc2ccc(Cl)cc2)c2ccc(O)cc2)cc1 [7 d, 4,4′‐((2‐(4‐Chlorophenyl)hydrazinylidene)‐methylene)diphenol] | 27.4 ± 4.5 µM | 475 µM | 1300 ± 417 µM | 31.2 ± 6.8 µM | 29.3 ± 4.1 µM | 30.1 ± 9 µM | 40.2 ± 1 µM | 84% | cell culture medium stability [2]: 0.4%; IC50 [3]: 20 to 30 µM
11 | O=S(=O)(NN=C(c1ccc(O)cc1)c1ccc(O)cc1)c1ccccc1 [8 a, N′‐(bis(4‐hydroxyphenyl)methylene)benzene‐sulfonohydrazide] | 113 ± 13 µM | 1310 ± 389 µM | 1030 ± 371 µM | 92.1 ± 12 µM | 157 ± 54 µM | 105 ± 2 µM | 109 ± 3 µM | 91% | –
12 | O=S(=O)(NN=C(c1ccc(O)cc1)c1ccc(O)cc1)c1ccc(OC(F)(F)F)cc1 [8 f, N′‐(bis(4‐hydroxyphenyl)methylene)‐4‐(trifluoromethoxy)benzenesulfonohydrazide] | 112 ± 10 µM | 858 ± 55 µM | 1650 ± 731 µM | 110 ± 24 µM | 179 ± 43 µM | 111 ± 10 µM | 104 ± 3 µM | 92% | –
13 | O=C(c1nc2cc(O)ccc2[nH]1)c1cc2cccc(O)c2o1 [compound 13, (5‐Hydroxy‐1H‐benzo[d]imidazol‐2‐yl)(7‐hydroxybenzofuran‐ 2‐yl)methanone] | – | 409 ± 32 µM | 334 ± 5 µM | 52.7 ± 0.3 µM | 54.5 ± 0.2 µM | – | – | – | –
14 | N#Cc1ccc(S(=O)(=O)NN=C(c2ccc(O)cc2)c2ccc(O)cc2)cc1 [8 g, N′‐(bis(4‐hydroxyphenyl)methylene)‐4‐cyanobenzenesulfonohydrazide] | > 30 µM | > 3000 µM | 1500 ± 572 µM | > 30 µM | > 30 µM | > 30 µM | > 30 µM | 86% | –
15 | COc1ccc(S(=O)(=O)NN=C(c2ccc(O)cc2)c2ccc(O)cc2)cc1 [8 b, N′‐(bis(4‐hydroxyphenyl)methylene)‐4‐methoxybenzenesulfonohydrazide] | 219 ± 43 µM | 1290 ± 307 µM | 1620 ± 565 µM | 154 ± 30 µM | 260 ± 45 µM | 184 ± 12 µM | 161 ± 9 µM | 89% | –
16 | O=C(NN=C(c1ccc(O)cc1)c1ccc(O)cc1)c1ccccc1 [compound 10, N′‐(Bis(4‐hydroxyphenyl)methylene)‐benzohydrazide] | – | > 3000 µM | > 3000 µM | 173 ± 1 µM | 158 ± 3 µM | 112 ± 3 µM | – | 93% | –
